# Assay results reported in publication PMC2802833 (Journal of Alzheimer's disease : JAD, 2009).
# Strand notation (5' to 3'): a small letter for the sugar, then the base; units joined by * are phosphorothioate-linked, units joined directly phosphodiester-linked; [ ] holds rarer units or linkages, { } end groups; capitals alone tell only the bases. d = 2'-deoxy (DNA)
# What was measured:
# [1] = tested on: primary mouse BMEC monolayers; experiment: Transport; format: cell-based; conditions: 1 μg/mL unlabeled Aβ42 added to abluminal chamber; n = 13-15/group
# Procedure, shortened: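 Primary mouse brain endothelial cells were isolated by enzyme digestion and Percoll gradient. They were seeded at 4 × 10^4 cells/insert on fibronectin/collagen IV-coated 0.33 cm2, 0.4 μm polyester Transwells and grown to confluence (~3 days) in DMEM/F-12 with 20% plasma-derived serum, bFGF and 500 nM hydrocortisone. Assays ran in HEPES buffer pH 7.4 with 1% BSA. Radio-iodinated Aβ42 (1 × 10^6 cpm/mL) was placed in the loading chamber, with or without unlabelled Aβ42 (1 μg/mL). TCA-precipitable counts were used to give clearance and membrane-corrected permeability (cm/min).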
# [2] = Saturability of brain uptake for cocktail ODNs; format: in vivo; conditions: 10 μg/mouse unlabeled PS-ODN i.v., brain/serum ratio at 30 min; n = 8-9/group
# Procedure, shortened: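 Labelled 19mer or 23mer (5 × 10^5 cpm/200 μl lactated Ringer's–1% BSA) was given i.v. with or without 10 μg/mouse of the corresponding unlabelled phosphorothioate oligonucleotide. Brain and serum were collected 30 min after injection. Results were expressed as brain/serum ratios.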
# [3] = In vivo brain-to-blood efflux rate of i.c.v. P-Olg; design: species or system mouse; conditions: after i.c.v. injection, 5 × 10^3 cpm/μl, 2-20 min; n = 2-3 mice/time point
# Procedure, shortened: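 Oligonucleotide was kinase-labelled, ethanol-precipitated, stored at −70°C and used within 48 h. After i.c.v. injection into anaesthetised mice, animals were decapitated at 2, 5, 10 or 20 min and brain radioactivity counted. The t = 0 level came from urethane-overdosed mice. Log % injected dose was plotted against time, and the slope (efflux rate) was obtained by linear regression. n = 2–3 mice/time point.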
# LRP-1 [4] = experiment: Immunohistochemistry of LRP-1 in isolated mouse brain microvessels; format: cell-based; conditions: isolated MBMs, 10 μg/mL, 24 h; buffer = 100%; n = 5-6 slides/group
# Procedure, shortened: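 Cerebral cortices from 10–12 adult male CD-1 mice, meninges removed, were homogenised in cold HEPES/dextran stock buffer. Microvessels were isolated by nylon-mesh filtration and dextran centrifugation, then kept in incubation buffer pH 7.4. They were exposed to buffer, random antisense or antisense cocktail (10 μg/mL) for 24 h. Vessels were heat-fixed, fixed in 3.7% formaldehyde and Triton-permeabilised, then stained overnight at 4°C with anti-LRP-1 antibody (10 μg/mL). Mean fluorescence was measured from 5–6 […]/group.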
# LRP-1 [5] = biological target: LRP-1 (Mus musculus, UniProt Q91ZX7); experiment: Inhibition by RAP of brain-to-blood efflux of i.c.v. I-Aβ42; format: in vivo; conditions: n = 9/group
# Sequence of LRP-1 (Mus musculus, UniProt Q91ZX7) (Q91ZX7 20-4545): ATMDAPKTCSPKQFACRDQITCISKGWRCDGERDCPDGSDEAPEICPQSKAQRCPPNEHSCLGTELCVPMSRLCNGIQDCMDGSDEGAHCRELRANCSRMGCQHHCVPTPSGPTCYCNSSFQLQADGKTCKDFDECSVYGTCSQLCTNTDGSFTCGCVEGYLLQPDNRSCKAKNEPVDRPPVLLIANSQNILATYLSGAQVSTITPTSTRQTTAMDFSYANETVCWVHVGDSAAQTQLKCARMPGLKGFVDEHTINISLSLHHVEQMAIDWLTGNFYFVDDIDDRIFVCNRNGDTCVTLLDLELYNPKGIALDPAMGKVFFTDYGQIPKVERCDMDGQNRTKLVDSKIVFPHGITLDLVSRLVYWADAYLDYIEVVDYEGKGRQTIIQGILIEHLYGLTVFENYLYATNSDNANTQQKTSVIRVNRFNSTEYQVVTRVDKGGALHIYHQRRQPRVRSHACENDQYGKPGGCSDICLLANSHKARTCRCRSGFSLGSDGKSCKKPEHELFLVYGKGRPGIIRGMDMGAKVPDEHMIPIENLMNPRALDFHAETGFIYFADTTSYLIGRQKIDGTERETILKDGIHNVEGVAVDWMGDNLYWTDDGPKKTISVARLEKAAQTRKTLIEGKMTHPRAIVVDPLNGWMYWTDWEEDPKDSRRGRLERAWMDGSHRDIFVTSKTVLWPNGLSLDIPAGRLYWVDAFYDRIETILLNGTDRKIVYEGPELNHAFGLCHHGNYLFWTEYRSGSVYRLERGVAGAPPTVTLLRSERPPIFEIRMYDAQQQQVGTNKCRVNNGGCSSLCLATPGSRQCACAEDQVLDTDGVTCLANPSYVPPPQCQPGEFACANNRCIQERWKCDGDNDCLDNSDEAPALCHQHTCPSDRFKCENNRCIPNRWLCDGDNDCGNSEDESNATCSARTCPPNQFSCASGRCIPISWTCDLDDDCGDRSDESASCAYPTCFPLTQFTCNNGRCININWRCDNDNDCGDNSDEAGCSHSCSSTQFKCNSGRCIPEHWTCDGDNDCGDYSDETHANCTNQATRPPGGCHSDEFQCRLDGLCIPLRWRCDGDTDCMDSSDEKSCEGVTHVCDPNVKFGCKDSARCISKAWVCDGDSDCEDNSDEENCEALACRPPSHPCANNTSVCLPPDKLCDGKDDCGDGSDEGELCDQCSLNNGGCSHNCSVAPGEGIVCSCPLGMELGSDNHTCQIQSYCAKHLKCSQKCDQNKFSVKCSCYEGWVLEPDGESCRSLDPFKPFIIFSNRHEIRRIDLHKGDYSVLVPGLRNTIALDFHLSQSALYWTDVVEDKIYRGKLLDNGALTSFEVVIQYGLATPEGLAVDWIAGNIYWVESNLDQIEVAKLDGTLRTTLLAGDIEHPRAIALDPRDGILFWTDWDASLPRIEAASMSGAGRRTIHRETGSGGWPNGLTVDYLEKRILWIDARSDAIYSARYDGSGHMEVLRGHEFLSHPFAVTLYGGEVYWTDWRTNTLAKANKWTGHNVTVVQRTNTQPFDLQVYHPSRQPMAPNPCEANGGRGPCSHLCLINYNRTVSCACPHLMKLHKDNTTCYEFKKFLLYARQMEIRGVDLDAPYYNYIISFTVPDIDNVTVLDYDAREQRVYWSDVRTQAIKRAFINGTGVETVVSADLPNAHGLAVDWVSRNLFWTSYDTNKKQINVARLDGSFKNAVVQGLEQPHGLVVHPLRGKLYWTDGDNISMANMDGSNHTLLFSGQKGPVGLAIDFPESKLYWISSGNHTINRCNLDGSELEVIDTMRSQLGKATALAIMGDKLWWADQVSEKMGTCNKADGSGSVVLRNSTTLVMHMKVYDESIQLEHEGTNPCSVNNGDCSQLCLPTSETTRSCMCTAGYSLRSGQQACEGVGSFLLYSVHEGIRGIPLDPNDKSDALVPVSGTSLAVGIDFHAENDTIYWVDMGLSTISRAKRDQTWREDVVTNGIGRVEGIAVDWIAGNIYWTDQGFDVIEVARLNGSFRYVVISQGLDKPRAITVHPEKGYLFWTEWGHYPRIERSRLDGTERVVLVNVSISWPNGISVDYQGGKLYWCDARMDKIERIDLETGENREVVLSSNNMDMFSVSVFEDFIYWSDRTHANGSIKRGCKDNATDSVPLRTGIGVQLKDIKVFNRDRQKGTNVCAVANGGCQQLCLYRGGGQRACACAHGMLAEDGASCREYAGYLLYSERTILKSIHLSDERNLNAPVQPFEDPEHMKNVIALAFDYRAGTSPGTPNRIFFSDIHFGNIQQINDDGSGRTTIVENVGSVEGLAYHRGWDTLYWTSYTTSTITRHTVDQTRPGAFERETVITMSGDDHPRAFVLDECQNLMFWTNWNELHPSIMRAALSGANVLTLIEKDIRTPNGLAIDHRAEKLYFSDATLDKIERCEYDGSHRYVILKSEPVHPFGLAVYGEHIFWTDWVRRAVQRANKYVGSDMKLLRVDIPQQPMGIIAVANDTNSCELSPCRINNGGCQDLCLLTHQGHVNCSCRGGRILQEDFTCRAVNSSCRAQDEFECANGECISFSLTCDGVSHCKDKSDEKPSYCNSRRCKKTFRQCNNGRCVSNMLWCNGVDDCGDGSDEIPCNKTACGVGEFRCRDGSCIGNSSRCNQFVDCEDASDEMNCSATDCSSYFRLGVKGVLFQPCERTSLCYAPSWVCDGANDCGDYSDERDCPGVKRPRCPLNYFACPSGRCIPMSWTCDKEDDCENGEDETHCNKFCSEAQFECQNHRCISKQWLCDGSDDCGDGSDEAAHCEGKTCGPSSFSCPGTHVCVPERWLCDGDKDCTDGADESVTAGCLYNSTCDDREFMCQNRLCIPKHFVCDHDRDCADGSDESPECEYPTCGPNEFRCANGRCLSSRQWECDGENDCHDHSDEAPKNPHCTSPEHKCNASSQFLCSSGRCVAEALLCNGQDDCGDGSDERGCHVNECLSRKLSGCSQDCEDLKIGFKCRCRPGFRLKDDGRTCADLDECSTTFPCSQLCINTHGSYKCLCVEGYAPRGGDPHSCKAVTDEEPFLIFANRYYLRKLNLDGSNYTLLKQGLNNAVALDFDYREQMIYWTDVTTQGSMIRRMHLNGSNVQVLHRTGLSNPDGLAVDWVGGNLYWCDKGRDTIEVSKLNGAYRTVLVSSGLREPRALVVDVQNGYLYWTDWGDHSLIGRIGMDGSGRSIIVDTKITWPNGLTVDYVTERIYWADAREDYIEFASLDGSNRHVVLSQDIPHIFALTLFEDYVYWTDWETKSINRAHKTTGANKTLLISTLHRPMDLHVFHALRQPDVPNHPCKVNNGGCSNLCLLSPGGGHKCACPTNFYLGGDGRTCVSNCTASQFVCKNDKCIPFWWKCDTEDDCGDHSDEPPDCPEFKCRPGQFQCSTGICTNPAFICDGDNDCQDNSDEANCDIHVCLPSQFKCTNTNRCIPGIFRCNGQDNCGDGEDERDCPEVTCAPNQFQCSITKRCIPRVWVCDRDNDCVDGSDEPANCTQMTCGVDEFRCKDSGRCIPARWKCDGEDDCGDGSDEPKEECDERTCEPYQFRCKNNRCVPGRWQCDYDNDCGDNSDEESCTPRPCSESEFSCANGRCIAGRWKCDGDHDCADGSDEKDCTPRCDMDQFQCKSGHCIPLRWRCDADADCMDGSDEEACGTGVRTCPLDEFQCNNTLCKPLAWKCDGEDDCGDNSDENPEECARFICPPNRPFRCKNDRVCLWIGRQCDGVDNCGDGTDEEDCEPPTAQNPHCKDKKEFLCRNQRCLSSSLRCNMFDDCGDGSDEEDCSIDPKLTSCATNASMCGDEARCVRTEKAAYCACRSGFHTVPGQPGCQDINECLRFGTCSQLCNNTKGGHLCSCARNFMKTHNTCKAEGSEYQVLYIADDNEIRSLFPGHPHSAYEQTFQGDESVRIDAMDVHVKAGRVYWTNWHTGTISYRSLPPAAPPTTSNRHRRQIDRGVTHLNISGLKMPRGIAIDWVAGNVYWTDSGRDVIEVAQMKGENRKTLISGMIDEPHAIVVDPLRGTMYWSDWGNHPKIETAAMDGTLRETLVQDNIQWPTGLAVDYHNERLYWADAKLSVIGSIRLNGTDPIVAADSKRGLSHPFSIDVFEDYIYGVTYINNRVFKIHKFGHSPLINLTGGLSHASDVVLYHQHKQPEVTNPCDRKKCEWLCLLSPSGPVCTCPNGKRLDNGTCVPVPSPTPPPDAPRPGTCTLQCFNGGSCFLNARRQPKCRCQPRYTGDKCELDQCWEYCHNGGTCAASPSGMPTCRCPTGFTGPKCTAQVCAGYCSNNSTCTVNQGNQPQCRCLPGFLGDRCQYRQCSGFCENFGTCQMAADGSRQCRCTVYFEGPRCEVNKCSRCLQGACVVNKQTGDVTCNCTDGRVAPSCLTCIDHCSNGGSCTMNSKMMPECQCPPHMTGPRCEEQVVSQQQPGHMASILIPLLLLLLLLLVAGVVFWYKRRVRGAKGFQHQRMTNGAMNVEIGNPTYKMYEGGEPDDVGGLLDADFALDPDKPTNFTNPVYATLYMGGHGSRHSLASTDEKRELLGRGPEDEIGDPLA
Substance,brain uptake on co-administration of unlabeled PS-ODN (saturability) [2],half-time clearance from brain [3],further results
"Aβ42: 42 amino acid murine Aβ (Bachem), unlabeled, used as competitor of I-Aβ42 transport",–,–,abluminal-to-luminal transport of I-Aβ42 (saturability) [1]: significantly (p < 0.01) inhibited
"P-19mer: 19mer (Anti-LRP1) phosphorothioate ODN 5′-(_P=S)TGATTTGGTCTCTGCAGGC-3′, directed at an LRP-1 coding region (nt 559–541) (antisense dT*dG*dA*dT*dT*dT*dG*dG*dT*dC*dT*dC*dT*dG*dC*dA*dG*dG*dC)",not significantly decreased,231.5 min,–
"P-23mer: 23mer (Anti-LRP1) phosphorothioate ODN 5′-(_P=S)GTGTGGGCCGATGCAAACAGCAG-3′, designed to bind the translation start site (nt 442–418) (antisense dG*dT*dG*dT*dG*dG*dG*dC*dC*dG*dA*dT*dG*dC*dA*dA*dA*dC*dA*dG*dC*dA*dG)",significantly decreased,47.8 min,–
"random antisense: 21mer (Random) control PS-ODN 5′-(_P=S)GAGAAGGTTGTGTGATCTTCA, no sequence homology with any mouse genes (antisense dG*dA*dG*dA*dA*dG*dG*dT*dT*dG*dT*dG*dT*dG*dA*dT*dC*dT*dT*dC*dA)",–,–,mean fluorescent intensity (LRP-1 immunofluorescence) (LRP-1 [4]): 111.14%
receptor-associated protein [RAP],–,–,brain-to-blood efflux of i.c.v. administered I-Aβ42 (LRP-1 [5]): inhibits
